# Laboratory results taken from ChEMBL document CHEMBL1153726, “Synthesis and anticancer activity of sclerophytin-inspired hydroisobenzofurans” (Bioorg Med Chem Lett, 2009).
# Experiments:
# Assay type in all cases: functional
# [1] = Growth inhibition of human […] cells after 96 hrs by MTT assay
# Procedure, shortened: (§1)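 Tested in the NCI 60-cell-line panel in five-dose format; GI50 and LC50 values reported for each cell line.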
# CAKI-1 [2] = assay: Growth inhibition of human Caki1 cells at 1 nM after 96 hrs by MTT assay; set-up: scale not given: the % may be the effect or the level left
# SK-MEL-28 = assay: Growth inhibition of human SK-MEL-28 cells at 100 nM after 96 hrs by MTT assay; set-up: scale not given: the % may be the effect or the level left
# SW-620 [3] = assay: Growth inhibition of human SW620 cells at 1 nM after 96 hrs by MTT assay; set-up: scale not given: the % may be the effect or the level left
# HT-29 = assay: Growth inhibition of human HT-29 cells at 1 nM after 96 hrs by MTT assay; set-up: scale not given: the % may be the effect or the level left
# SK-OV-3 [4] = assay: Growth inhibition of human SKOV3 cells after 96 hrs by MTT assay; settings: SK-OV-3, 96 h; procedure, shortened: as §1
# CAKI-1 [5] = assay: Growth inhibition of human Caki1 cells at 10 nM after 96 hrs by MTT assay; set-up: scale not given: the % may be the effect or the level left
# A498 = assay: Growth inhibition of human A498 cells at 10 nM after 96 hrs by MTT assay; set-up: scale not given: the % may be the effect or the level left
# OVCAR-3 [6] = assay: Growth inhibition of human OVCAR-3 cells at 1 nM after 96 hrs by MTT assay; set-up: scale not given: the % may be the effect or the level left
# HOP-92 [7] = assay: Growth inhibition of human HOP92 cells at 100 nM after 96 hrs by MTT assay; set-up: scale not given: the % may be the effect or the level left
# ACHN [8] = assay: Growth inhibition of human ACHN cells at 1 nM after 96 hrs by MTT assay; set-up: scale not given: the % may be the effect or the level left
# NCI-H322M [9] = assay: Growth inhibition of human NCI-H322M cells at 1 uM after 96 hrs by MTT assay; set-up: scale not given: the % may be the effect or the level left
# PC-3 = assay: Growth inhibition of human PC3 cells at 10 nM after 96 hrs by MTT assay; set-up: scale not given: the % may be the effect or the level left
# EKVX [10] = assay: Growth inhibition of human EKVX cells at 10 nM after 96 hrs by MTT assay; set-up: scale not given: the % may be the effect or the level left
# NCI-H322M [11] = assay: Growth inhibition of human NCI-H322M cells at 1 nM after 96 hrs by MTT assay; set-up: scale not given: the % may be the effect or the level left
# MCF7 = assay: Growth inhibition of human MCF7 cells at 1 nM after 96 hrs by MTT assay; set-up: scale not given: the % may be the effect or the level left
# Malme-3M [12] = assay: Growth inhibition of human MALME-3M cells at 1 nM after 96 hrs by MTT assay; set-up: scale not given: the % may be the effect or the level left
# Malme-3M [13] = assay: Growth inhibition of human MALME-3M cells at 10 uM after 96 hrs by MTT assay; set-up: scale not given: the % may be the effect or the level left
# NCI-H226 [14] = assay: Growth inhibition of human NCI-H226 cells at 10 uM after 96 hrs by MTT assay; set-up: scale not given: the % may be the effect or the level left
# NCI-H226 [15] = assay: Growth inhibition of human NCI-H226 cells at 1 nM after 96 hrs by MTT assay; set-up: scale not given: the % may be the effect or the level left
# SW-620 [16] = assay: Growth inhibition of human SW620 cells at 10 nM after 96 hrs by MTT assay; set-up: scale not given: the % may be the effect or the level left
# SK-MEL-2 = assay: Growth inhibition of human SK-MEL-2 cells after 96 hrs by MTT assay; settings: SK-MEL-2, 96 h; procedure, shortened: as §1
# HOP-62 = assay: Growth inhibition of human HOP62 cells at 10 uM after 96 hrs by MTT assay; set-up: scale not given: the % may be the effect or the level left
# OVCAR-4 = assay: Growth inhibition of human OVCAR4 cells at 1 nM after 96 hrs by MTT assay; set-up: scale not given: the % may be the effect or the level left
# ACHN [17] = assay: Growth inhibition of human ACHN cells after 96 hrs by MTT assay
# NCI/ADR-RES = assay: Growth inhibition of human NCI/ADR-RES cells at 10 uM after 96 hrs by MTT assay; set-up: scale not given: the % may be the effect or the level left
# UACC-257 = assay: Growth inhibition of human UACC257 cells at 10 uM after 96 hrs by MTT assay; set-up: scale not given: the % may be the effect or the level left
# 786-0 = assay: Growth inhibition of human 786-0 cells after 96 hrs by MTT assay; settings: 786-0, 96 h
# SNB-19 = assay: Growth inhibition of human SNB19 cells at 100 nM after 96 hrs by MTT assay; set-up: scale not given: the % may be the effect or the level left
# OVCAR-8 = assay: Growth inhibition of human OVCAR8 cells after 96 hrs by MTT assay; settings: OVCAR-8, 96 h; procedure, shortened: as §1
# NCI-H23 = assay: Growth inhibition of human NCI-H23 cells after 96 hrs by MTT assay; settings: NCI-H23, 96 h
# Procedure, shortened: (§2)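 Run in the NCI 60 human tumour cell line panel as a five-dose assay. GI50 and LC50 were reported for each cell line.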
# HOP-92 [18] = assay: Growth inhibition of human HOP92 cells at 10 nM after 96 hrs by MTT assay; set-up: scale not given: the % may be the effect or the level left
# OVCAR-3 [19] = assay: Growth inhibition of human OVCAR-3 cells at 1 uM after 96 hrs by MTT assay; set-up: scale not given: the % may be the effect or the level left
# ACHN [20] = assay: Growth inhibition of human ACHN cells at 1 uM after 96 hrs by MTT assay; set-up: scale not given: the % may be the effect or the level left
# MDA-MB-435 = assay: Growth inhibition of human MDA-MB-435 cells at 10 uM after 96 hrs by MTT assay; set-up: scale not given: the % may be the effect or the level left
# LOX IMVI = assay: Growth inhibition of human LOXIMVI cells at 100 nM after 96 hrs by MTT assay; set-up: scale not given: the % may be the effect or the level left
# EKVX [21] = assay: Growth inhibition of human EKVX cells at 1 uM after 96 hrs by MTT assay; set-up: scale not given: the % may be the effect or the level left
# HOP-92 [22] = assay: Growth inhibition of human HOP92 cells after 96 hrs by MTT assay; settings: HOP-92, 96 h; procedure, shortened: as §2
# KM12 = assay: Growth inhibition of human KM12 cells at 10 uM after 96 hrs by MTT assay; set-up: scale not given: the % may be the effect or the level left
# SK-OV-3 [23] = assay: Growth inhibition of human SKOV3 cells at 1 uM after 96 hrs by MTT assay; set-up: scale not given: the % may be the effect or the level left
# [24] = read-out: LC50 (the source's name)
# [25] = read-out: Log10GI50 (converted)
# [26] = read-out: Log10LC50 (converted)
structure (smiles),measurement,setting,value
C=C(C)[C@H]1CC=C(C)C2=CO[C@@H](c3ccccc3F)[C@@H]21,GI50,[1]; read-out: GI50,0.148 µM
same,CC50,[1]; [24],9.36 µM
same,GI50,[1]; [25],0.148 µM
same,CC50,[1]; [26],9.33 µM
same,TGI,[1]; read-out: Log10TGI (converted),2 µM
same,TGI,[1]; read-out: TGI,2.01 µM
same,Activity,CAKI-1 [2],96%
same,Activity,SK-MEL-28,93%
same,Activity,SW-620 [3],96%
same,Activity,HT-29,98%
same,GI50,SK-OV-3 [4]; read-out: GI50,12.3 µM
same,CC50,SK-OV-3 [4]; [24],> 100 µM
same,GI50,SK-OV-3 [4]; [25],12.3 µM
same,CC50,SK-OV-3 [4]; [26],> 100 µM
same,TGI,SK-OV-3 [4]; read-out: Log10TGI (converted),38.9 µM
same,TGI,SK-OV-3 [4]; read-out: TGI,39.3 µM
same,Activity,CAKI-1 [5],93%
same,Activity,A498,91%
same,Activity,OVCAR-3 [6],88%
same,Activity,HOP-92 [7],43%
same,Activity,ACHN [8],96%
same,Activity,NCI-H322M [9],49%
same,Activity,PC-3,89%
same,Activity,EKVX [10],93%
same,Activity,NCI-H322M [11],95%
same,Activity,MCF7,93%
same,Activity,Malme-3M [12],97%
same,Activity,Malme-3M [13],101.14%
same,Activity,NCI-H226 [14],98.1%
same,Activity,NCI-H226 [15],96%
same,Activity,SW-620 [16],97%
same,GI50,SK-MEL-2; read-out: GI50,3.74 µM
same,CC50,SK-MEL-2; [24],55.2 µM
same,GI50,SK-MEL-2; [25],3.72 µM
same,CC50,SK-MEL-2; [26],55 µM
same,TGI,SK-MEL-2; read-out: Log10TGI (converted),19.1 µM
same,TGI,SK-MEL-2; read-out: TGI,19.2 µM
same,Activity,HOP-62,108.33%
same,Activity,OVCAR-4,91%
same,GI50,ACHN [17]; read-out: GI50,6.39 µM
same,CC50,ACHN [17]; [24],43.8 µM
same,GI50,ACHN [17]; [25],6.46 µM
same,CC50,ACHN [17]; [26],43.7 µM
same,TGI,ACHN [17]; read-out: Log10TGI (converted),19.1 µM
same,TGI,ACHN [17]; read-out: TGI,19 µM
same,Activity,NCI/ADR-RES,108.3%
same,Activity,UACC-257,76.82%
same,GI50,786-0; read-out: GI50,8.73 µM
same,CC50,786-0; [24],48.1 µM
same,GI50,786-0; [25],8.71 µM
same,CC50,786-0; [26],47.9 µM
same,TGI,786-0; read-out: Log10TGI (converted),21.4 µM
same,TGI,786-0; read-out: TGI,21.5 µM
same,Activity,SNB-19,88%
same,GI50,OVCAR-8; read-out: GI50,11.9 µM
same,CC50,OVCAR-8; [24],79 µM
same,GI50,OVCAR-8; [25],11.7 µM
same,CC50,OVCAR-8; [26],79.4 µM
same,TGI,OVCAR-8; read-out: Log10TGI (converted),30.9 µM
same,TGI,OVCAR-8; read-out: TGI,30.6 µM
same,GI50,NCI-H23; read-out: GI50,4.88 µM
same,CC50,NCI-H23; [24],51.4 µM
same,GI50,NCI-H23; [25],4.9 µM
same,CC50,NCI-H23; [26],51.3 µM
same,TGI,NCI-H23; read-out: Log10TGI (converted),19.5 µM
same,TGI,NCI-H23; read-out: TGI,19.4 µM
same,Activity,HOP-92 [18],69%
same,Activity,OVCAR-3 [19],12%
same,Activity,ACHN [20],39%
same,Activity,MDA-MB-435,109.16%
same,Activity,LOX IMVI,79%
same,Activity,EKVX [21],23%
same,GI50,HOP-92 [22]; read-out: GI50,0.552 µM
same,CC50,HOP-92 [22]; [24],26.8 µM
same,GI50,HOP-92 [22]; [25],0.55 µM
same,CC50,HOP-92 [22]; [26],26.9 µM
same,TGI,HOP-92 [22]; read-out: Log10TGI (converted),5.75 µM
same,TGI,HOP-92 [22]; read-out: TGI,5.76 µM
same,Activity,KM12,85.93%
same,Activity,SK-OV-3 [23],59%
